According to ChEMBL document CHEMBL4190328, “Design, Synthesis, and Biological Evaluation of Tetrahydroisoquinoline-Based Histone Deacetylase 8 Selective Inhibitors” (ACS Med Chem Lett, 2017):
The source made the active and inactive calls. The calls are words filed in the database; no cut-off is given here.

What was measured:
[1] = target: T1, Protein deacetylase HDAC6 (Homo sapiens) (UniProt Q9UBN7); assay: Inhibition of recombinant human HDAC6 at 10 uM using fluorogenic HDAC substrate 3 by fluorescence assay relative to control
T1 sequence (whole entry): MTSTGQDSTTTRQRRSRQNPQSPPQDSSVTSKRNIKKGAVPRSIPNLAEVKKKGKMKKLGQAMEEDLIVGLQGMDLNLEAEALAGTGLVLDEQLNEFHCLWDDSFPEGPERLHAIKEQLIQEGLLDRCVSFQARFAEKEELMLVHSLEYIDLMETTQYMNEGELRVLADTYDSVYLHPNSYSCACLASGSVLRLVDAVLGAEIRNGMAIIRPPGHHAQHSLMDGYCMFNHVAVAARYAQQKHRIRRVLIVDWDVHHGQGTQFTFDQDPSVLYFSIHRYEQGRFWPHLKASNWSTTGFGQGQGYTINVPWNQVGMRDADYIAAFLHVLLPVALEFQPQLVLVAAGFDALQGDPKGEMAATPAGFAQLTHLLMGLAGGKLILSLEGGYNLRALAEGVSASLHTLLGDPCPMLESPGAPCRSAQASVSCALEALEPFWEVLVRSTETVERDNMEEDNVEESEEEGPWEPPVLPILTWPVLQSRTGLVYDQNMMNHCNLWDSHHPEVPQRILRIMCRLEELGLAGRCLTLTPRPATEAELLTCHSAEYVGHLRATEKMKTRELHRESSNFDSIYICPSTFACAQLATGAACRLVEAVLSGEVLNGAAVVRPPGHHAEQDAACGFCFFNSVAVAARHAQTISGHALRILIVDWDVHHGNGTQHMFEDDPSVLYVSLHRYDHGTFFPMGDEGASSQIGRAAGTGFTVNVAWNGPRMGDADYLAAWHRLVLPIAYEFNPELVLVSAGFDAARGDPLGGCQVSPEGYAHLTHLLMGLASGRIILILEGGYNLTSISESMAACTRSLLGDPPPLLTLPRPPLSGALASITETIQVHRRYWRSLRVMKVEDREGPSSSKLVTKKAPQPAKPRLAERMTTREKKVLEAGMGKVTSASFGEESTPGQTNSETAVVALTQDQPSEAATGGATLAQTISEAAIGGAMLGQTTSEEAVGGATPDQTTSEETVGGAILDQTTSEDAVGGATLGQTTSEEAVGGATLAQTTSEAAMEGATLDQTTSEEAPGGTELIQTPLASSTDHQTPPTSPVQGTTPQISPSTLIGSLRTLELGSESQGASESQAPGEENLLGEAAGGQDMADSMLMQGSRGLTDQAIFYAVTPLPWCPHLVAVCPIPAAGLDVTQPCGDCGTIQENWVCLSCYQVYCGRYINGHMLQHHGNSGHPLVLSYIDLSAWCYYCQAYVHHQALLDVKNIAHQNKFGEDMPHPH
In short: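 HDAC6 activity was measured with test compound at 10 μM and reported as percent inhibition. Values are mean ± standard deviation of at least two independent experiments, rounded to two significant figures.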

Homo sapiens [2] = species: Homo sapiens; assay: Selectivity ratio of IC50 for recombinant full-length human C-terminal FLAG-His-tagged HDAC1 expressed in baculovirus infected Sf9 insect cells to IC50 for recombinant HDAC8 (unknown origin) expressed in Escherichia coli
Histone deacetylase 8 = target: T2, Histone deacetylase 8 (Homo sapiens, UniProt Q9BY41); assay: Inhibition of recombinant HDAC8 (unknown origin) expressed in Escherichia coli using fluor de Lys(R) as substrate pretreated for 5 mins followed by substrate addition measured after 35 mins by fluorescence assay
T2 sequence (Q9BY41 whole entry): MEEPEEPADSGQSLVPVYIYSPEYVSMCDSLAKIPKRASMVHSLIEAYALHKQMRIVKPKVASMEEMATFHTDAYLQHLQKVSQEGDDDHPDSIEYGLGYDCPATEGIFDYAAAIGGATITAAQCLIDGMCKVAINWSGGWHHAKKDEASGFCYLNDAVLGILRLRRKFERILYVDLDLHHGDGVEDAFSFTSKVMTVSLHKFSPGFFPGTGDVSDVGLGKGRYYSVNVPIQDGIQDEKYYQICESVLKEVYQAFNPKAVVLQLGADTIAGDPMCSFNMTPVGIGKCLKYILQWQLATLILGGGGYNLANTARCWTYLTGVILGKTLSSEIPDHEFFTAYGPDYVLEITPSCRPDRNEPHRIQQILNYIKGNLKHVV

[3] = target: Histone deacetylase 3/Nuclear receptor corepressor 2 (HDAC3/NCoR2) (Homo sapiens, UniProt O15379); assay: Inhibition of recombinant human full-length C-terminal His-tagged HDAC3 (395 to 489 residues)/human NCOR2 expressed in baculovirus infected Sf9 insect cells using Boc-L-Lys(Ac)-AMC as substrate pretreated for 5 mins followed by substrate addition measured after 35 mins by fluorescence assay
Chain of Histone deacetylase 3/Nuclear receptor corepressor 2 (HDAC3/NCoR2) (O15379 whole entry, the tested form may be a part): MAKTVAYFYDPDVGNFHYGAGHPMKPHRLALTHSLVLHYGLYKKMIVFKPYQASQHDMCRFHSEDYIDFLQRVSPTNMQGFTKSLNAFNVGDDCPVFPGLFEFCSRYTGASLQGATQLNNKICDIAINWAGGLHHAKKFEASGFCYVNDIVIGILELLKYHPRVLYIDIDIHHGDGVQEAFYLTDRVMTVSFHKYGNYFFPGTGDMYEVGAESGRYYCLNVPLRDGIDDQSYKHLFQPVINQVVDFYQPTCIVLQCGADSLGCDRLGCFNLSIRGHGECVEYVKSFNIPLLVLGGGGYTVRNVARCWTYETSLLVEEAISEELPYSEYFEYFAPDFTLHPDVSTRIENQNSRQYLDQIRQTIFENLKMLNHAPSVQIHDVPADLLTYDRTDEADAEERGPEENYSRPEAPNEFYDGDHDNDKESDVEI
Chain of Histone deacetylase 3/Nuclear receptor corepressor 2 (HDAC3/NCoR2) (Q9Y618 whole entry, further chain, the tested form may be a part): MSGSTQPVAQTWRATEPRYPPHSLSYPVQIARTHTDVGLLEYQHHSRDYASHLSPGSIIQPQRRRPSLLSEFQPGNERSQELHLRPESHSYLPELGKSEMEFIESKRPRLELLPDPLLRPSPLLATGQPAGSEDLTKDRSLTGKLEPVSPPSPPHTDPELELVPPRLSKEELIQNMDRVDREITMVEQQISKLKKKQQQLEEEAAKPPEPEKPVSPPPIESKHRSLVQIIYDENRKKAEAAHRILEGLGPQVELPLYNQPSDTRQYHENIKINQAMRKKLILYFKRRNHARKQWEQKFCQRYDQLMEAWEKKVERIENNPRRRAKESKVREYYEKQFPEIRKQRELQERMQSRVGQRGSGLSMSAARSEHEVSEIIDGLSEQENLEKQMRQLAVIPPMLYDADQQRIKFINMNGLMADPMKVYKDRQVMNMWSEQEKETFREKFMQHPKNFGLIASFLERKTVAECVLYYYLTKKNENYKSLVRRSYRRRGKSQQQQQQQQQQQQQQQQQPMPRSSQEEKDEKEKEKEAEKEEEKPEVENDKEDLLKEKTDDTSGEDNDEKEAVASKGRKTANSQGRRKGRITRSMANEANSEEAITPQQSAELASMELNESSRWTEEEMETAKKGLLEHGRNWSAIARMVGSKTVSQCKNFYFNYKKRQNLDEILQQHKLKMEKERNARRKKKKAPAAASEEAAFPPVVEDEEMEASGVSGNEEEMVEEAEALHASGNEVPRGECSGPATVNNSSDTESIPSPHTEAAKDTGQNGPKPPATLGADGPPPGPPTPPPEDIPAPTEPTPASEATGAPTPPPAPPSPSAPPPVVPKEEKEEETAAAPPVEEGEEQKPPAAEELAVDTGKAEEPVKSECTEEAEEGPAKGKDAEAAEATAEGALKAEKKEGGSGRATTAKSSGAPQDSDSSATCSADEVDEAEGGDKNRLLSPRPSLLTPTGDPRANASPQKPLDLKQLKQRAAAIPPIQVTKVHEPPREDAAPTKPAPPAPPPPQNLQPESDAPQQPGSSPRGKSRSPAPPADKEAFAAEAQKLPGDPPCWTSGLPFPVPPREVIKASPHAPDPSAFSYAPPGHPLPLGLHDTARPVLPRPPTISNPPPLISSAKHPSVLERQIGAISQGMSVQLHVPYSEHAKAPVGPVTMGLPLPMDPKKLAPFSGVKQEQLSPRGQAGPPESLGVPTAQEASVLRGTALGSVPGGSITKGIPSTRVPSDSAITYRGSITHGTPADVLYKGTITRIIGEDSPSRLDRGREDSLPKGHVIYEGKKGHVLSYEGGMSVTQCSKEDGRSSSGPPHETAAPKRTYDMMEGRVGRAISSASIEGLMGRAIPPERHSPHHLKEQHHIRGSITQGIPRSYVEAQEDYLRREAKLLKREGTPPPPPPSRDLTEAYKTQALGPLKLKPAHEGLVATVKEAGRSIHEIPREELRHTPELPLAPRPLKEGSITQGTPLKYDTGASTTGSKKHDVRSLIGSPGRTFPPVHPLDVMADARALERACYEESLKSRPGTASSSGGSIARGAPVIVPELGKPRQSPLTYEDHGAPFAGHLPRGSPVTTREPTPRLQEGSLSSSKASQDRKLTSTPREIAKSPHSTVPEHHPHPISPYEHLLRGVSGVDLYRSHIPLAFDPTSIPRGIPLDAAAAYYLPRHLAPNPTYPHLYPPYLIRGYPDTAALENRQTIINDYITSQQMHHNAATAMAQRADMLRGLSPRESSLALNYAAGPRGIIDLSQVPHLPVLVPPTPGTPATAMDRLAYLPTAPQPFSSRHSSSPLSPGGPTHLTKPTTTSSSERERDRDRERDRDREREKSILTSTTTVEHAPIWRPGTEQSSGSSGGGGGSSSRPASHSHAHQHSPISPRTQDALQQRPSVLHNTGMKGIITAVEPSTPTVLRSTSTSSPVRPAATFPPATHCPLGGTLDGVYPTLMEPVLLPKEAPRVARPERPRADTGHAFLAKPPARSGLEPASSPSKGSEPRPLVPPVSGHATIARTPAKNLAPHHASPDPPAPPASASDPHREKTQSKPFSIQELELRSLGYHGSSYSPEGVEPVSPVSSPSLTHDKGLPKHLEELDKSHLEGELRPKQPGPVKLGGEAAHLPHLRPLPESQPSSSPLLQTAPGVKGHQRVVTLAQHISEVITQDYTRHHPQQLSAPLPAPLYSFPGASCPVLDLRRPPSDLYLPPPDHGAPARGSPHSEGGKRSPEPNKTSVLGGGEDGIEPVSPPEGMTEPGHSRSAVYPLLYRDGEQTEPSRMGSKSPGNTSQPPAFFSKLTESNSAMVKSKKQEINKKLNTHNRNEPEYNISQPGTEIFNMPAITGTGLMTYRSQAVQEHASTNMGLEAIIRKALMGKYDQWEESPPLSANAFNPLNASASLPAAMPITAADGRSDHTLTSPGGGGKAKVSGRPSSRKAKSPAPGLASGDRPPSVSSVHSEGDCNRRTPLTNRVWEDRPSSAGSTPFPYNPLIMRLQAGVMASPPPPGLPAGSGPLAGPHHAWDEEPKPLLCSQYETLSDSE

Histone deacetylase 2 = Histone deacetylase 2 (Homo sapiens, UniProt Q92769); assay: Inhibition of recombinant human full-length C-terminal His-tagged HDAC2 expressed in baculovirus infected Sf9 insect cells using Boc-L-Lys(Ac)-AMC as substrate preincubated for 5 mins followed by substrate addition measured after 35 mins by fluorescence assay
Chain of Histone deacetylase 2 (Q92769 whole entry): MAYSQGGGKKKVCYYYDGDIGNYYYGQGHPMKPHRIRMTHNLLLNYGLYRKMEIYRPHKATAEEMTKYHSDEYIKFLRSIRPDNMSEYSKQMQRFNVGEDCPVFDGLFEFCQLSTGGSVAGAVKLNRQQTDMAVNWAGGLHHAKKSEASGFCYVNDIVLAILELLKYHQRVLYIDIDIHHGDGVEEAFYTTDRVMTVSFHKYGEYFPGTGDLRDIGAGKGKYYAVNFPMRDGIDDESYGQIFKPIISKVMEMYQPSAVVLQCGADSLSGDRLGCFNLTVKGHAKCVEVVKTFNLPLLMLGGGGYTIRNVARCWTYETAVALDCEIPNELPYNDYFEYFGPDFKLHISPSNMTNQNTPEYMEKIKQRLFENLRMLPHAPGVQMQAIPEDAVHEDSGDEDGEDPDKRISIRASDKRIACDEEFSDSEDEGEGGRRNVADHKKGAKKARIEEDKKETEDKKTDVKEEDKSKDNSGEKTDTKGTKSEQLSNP

SH-SY5Y [4] = assay: Inhibition of class 2 HDAC in human SH-SY5Y cells assessed as increase in acetylation of alpha-tubulin at 0.1 to 10 uM after 24 hrs by Western blot analysis; type: cell-based
In short: (§1)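 SH-SY5Y cells were treated with the stated concentrations for 24 h. Lysates were analysed by Western blot for acetylated histone H3 and acetylated α-tubulin.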

Histone deacetylase 1 = Histone deacetylase 1 (Homo sapiens, UniProt Q13547); assay: Inhibition of recombinant full-length human C-terminal FLAG-His-tagged HDAC1 expressed in baculovirus infected Sf9 insect cells using Boc-L-Lys(Ac)-AMC as substrate preincubated for 5 mins followed by substrate addition measured after 35 mins by fluorescence assay
Chain of Histone deacetylase 1 (Q13547 whole entry): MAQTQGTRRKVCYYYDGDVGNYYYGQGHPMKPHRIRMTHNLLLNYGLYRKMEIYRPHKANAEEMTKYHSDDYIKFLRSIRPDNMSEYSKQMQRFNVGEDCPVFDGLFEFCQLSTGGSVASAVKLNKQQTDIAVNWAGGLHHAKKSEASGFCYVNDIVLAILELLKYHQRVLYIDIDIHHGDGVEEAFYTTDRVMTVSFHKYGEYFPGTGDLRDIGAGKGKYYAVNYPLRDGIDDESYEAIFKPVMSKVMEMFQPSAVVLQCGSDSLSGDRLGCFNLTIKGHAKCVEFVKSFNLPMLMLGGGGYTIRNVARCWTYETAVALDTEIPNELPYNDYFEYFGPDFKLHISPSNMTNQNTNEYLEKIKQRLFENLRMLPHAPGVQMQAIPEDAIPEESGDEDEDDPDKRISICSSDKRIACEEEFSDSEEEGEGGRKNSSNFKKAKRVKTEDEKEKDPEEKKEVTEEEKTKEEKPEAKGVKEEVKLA

SH-SY5Y [5] = assay: Inhibition of class 1 HDAC in human SH-SY5Y cells assessed as increase in acetylation of histone H3 at 0.1 to 10 uM after 24 hrs by Western blot analysis; type: cell-based; in short: as §1
SH-SY5Y [6] = assay: Cytotoxicity against human SH-SY5Y cells expressing TP53 at 10 uM supplemented with fresh medium containing compound every 3 days measured after 72 hrs by CellTiter96 AQueous one solution cell proliferation assay; type: functional, cell-based
SH-SY5Y [7] = assay: Cytotoxicity against human SH-SY5Y cells expressing TP53 after 48 hrs by CellTiter96 AQueous one solution cell proliferation assay; type: functional, cell-based
In short: (§2)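 Neuroblastoma cells were exposed to compound for 48 h and viability was read by MTS assay. Values are mean ± standard deviation of at least three independent experiments.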

IMR-5 [8] = assay: Cytotoxicity against human IMR5 cells expressing TP53 after 48 hrs by CellTiter96 AQueous one solution cell proliferation assay; type: functional, cell-based; details: IMR-5, 48 h; in short: as §2
Homo sapiens [9] = species: Homo sapiens; assay: Selectivity ratio of IC50 for recombinant human full-length C-terminal His-tagged HDAC2 expressed in baculovirus infected Sf9 insect cells to IC50 for recombinant HDAC8 (unknown origin) expressed in Escherichia coli
Homo sapiens [10] = species: Homo sapiens; assay: Selectivity ratio of IC50 for recombinant human full-length C-terminal His-tagged HDAC3 (395 to 489 residues)/human NCOR2 expressed in baculovirus infected Sf9 insect cells to IC50 for recombinant HDAC8 (unknown origin) expressed in Escherichia coli
SK-N-AS = assay: Cytotoxicity against human SK-N-AS cells expressing TP53 mutation by CellTiter96 AQueous one solution cell proliferation assay; type: functional, cell-based
SH-SY5Y [11] = assay: Cytotoxicity against human SH-SY5Y cells expressing TP53 by CellTiter96 AQueous one solution cell proliferation assay; type: functional, cell-based
IMR-5 [12] = assay: Cytotoxicity against human IMR5 cells expressing TP53 by CellTiter96 AQueous one solution cell proliferation assay; type: functional, cell-based
Kelly = assay: Cytotoxicity against human Kelly cells expressing TP53 mutation by CellTiter96 AQueous one solution cell proliferation assay; type: functional, cell-based
SH-SY5Y [13] = details: Homo sapiens, at 10 µM
SH-SY5Y [14] = details: Homo sapiens, at 10 µM; remark: listed apart in the source

Row | Structure (SMILES) | inhibition [1] | IC50 (Histone deacetylase 8) | IC50 [3] | IC50 (Histone deacetylase 2) | IC50 (Histone deacetylase 1) | also measured
1 | COc1ccc(C2c3ccccc3CCN2CCC(=O)NO)cc1 (stereo not given) | 21% | 82 nM | > 100 µM | > 100 µM | 27 µM | Ratio IC50 (Homo sapiens [2]): 330; inhibition (SH-SY5Y [4]): inactive; inhibition (SH-SY5Y [5]): inactive; Activity (SH-SY5Y [6]): Active
2 | O=C(CCN1CCc2ccccc2C1)NO | 31% | 19000 nM | 98 µM | > 100 µM | 57 µM | –
3 | O=C(CCN1CCc2ccccc2C1c1ccc(-c2ccccc2)cc1)NO (stereo not given) | 39% | 55 nM | 38 µM | 47 µM | 7.3 µM | Ratio IC50 (Homo sapiens [2]): 135; inhibition (SH-SY5Y [4]): inactive; EC50 (SH-SY5Y [7]): 760 nM; inhibition (SH-SY5Y [5]): inactive; EC50 (IMR-5 [8]): 5.8 µM
4 | O=C(CCCCNCc1ccccc1)NO | – | 10000 nM | 22 µM | 58 µM | 14 µM | –
5 | O=C(CCN1CCc2ccccc2C1c1ccccc1)NO (stereo not given) | 35% | 950 nM | 10 µM | 40 µM | 4.4 µM | –
6 | COc1cccc(C2c3ccccc3CCN2CCC(=O)NO)c1 (stereo not given) | 27% | 110 nM | 34 µM | 69 µM | 13 µM | –
7 | O=C(CCCCN1CCc2ccccc2C1c1ccccc1)NO (stereo not given) | 93% | 44 nM | 0.81 µM | 2.7 µM | 0.77 µM | Ratio IC50 (Homo sapiens [2]): 18; Ratio IC50 (Homo sapiens [9]): 61; Ratio IC50 (Homo sapiens [10]): 18
8 | O=C(CCNCc1ccccc1)NO | – | > 100000 nM | 72 µM | > 100 µM | 50 µM | –
9 | CC(C)(C)c1ccc(C2c3ccccc3CCN2CCC(=O)NO)cc1 (stereo not given) | 30% | 480 nM | 29 µM | 29 µM | 18 µM | –
10 | O=C(CCCCCCN1CCc2ccccc2C1)NO | 97% | 1900 nM | 0.097 µM | 0.33 µM | 0.098 µM | –
11 | O=C(CCN1CCc2ccccc2C1C1CCCCC1)NO (stereo not given) | 32% | 6700 nM | 75 µM | > 100 µM | > 100 µM | –
12 | O=C(CCCCCCN(Cc1ccccc1)Cc1ccccc1)NO | – | 4000 nM | 1.1 µM | 2.7 µM | 1.1 µM | –
13 | CCOc1ccc(C2c3ccccc3CCN2CCC(=O)NO)cc1 (stereo not given) | 5.7% | 210 nM | > 100 µM | 99 µM | 24 µM | –
14 | O=C(CN1CCc2ccccc2C1c1ccccc1)NO (stereo not given) | 17% | 19000 nM | > 100 µM | > 100 µM | > 100 µM | –
15 | O=C(CCN1CCc2ccccc2C1c1ccc2ccccc2c1)NO (stereo not given) | 74% | 390 nM | 3.4 µM | 13 µM | 2.4 µM | –
16 | O=C(CCN1CCc2ccccc2C1c1cccc(C(F)(F)F)c1)NO (stereo not given) | 17% | 340 nM | > 100 µM | > 100 µM | 37 µM | –
17 | O=C(CCN(Cc1ccccc1)Cc1ccccc1)NO | – | 1400 nM | 52 µM | > 100 µM | 33 µM | Ratio IC50 (Homo sapiens [2]): 24; Ratio IC50 (Homo sapiens [9]): > 71; Ratio IC50 (Homo sapiens [10]): 37
18 | O=C(CCN1CCc2ccccc2C1c1ccc(C(F)(F)F)cc1)NO (stereo not given) | 26% | 190 nM | 27 µM | > 100 µM | 18 µM | –
19 | O=C(CCCCN(Cc1ccccc1)Cc1ccccc1)NO | – | 1900 nM | 1.4 µM | 5.4 µM | 1.8 µM | –
20 | O=C(CCCCCCNCc1ccccc1)NO | – | 1800 nM | 0.43 µM | 3.1 µM | 0.34 µM | –
21 | COc1ccc(Cn2ccc3ccc(C(=O)NO)cc32)cc1 | – | – | – | – | – | Activity (SK-N-AS): Active; Activity (SH-SY5Y [11]): Active; Activity (IMR-5 [12]): Active; Activity (Kelly): Active; inhibition (SH-SY5Y [13]): inactive; inhibition (SH-SY5Y [14]): inactive
